Our source for the Ratio and IC50 values is ChEMBL document CHEMBL1129653, “Synthesis and quantitative structure-activity relationship of a novel series of small conductance Ca(2+)-activated K+ channel blockers related to dequalinium” (J Med Chem, 1996).

By IC50 is commonly meant the midpoint of a concentration-inhibition curve.

Assay [1] in a line: Equieffective molar ratio of compound to inhibit hyperpolarization in cultured rat sympathetic neurons. The format is functional, Sympathetic neuron. An outline of the steps: (§1)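 Rat sympathetic neurons dissociated, plated on laminin-coated dishes and cultured 3–10 days, then perfused with physiological salt solution (mM: NaCl 118, KCl 4.8, CaCl2 2.5). AHP inhibition taken as the peak difference between control and blocker records, as % of control AHP. Dequalinium reference run in each series. EMR is test-compound IC50 divided by dequalinium IC50 from the same experiment; IC50 by Hill fit, ≥3 cells.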

Assay [2] has as its target T1, Small conductance calcium-activated potassium channel (Rattus norvegicus, UniProt P70604+P70606+P70605). Briefly: SKCa-blocking activity by its ability to inhibit after hyperpolarization (AHP) in cultured rat sympathetic neurons. The format is functional, cell-based. The conditions noted are these: sympathetic neuron. An outline of the steps:
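AHP block was the peak of the digitally subtracted control-minus-drug record, as % of control AHP at the same time point. IC50 came from a Hill equation fit over at least three cells. Test concentrations above 10–30 µM were generally avoided.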

Assay [3] has as its target T1, Small conductance calcium-activated potassium channel. Briefly: SKCa-blocking activity as inhibition of after hyperpolarization (AHP) in cultured rat sympathetic neurons; Insufficient activity at maximal dose used. Type of assay: functional, cell-based. As to conditions: sympathetic neuron. An outline of the steps:
(§2)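 Cultured rat sympathetic neurons (laminin-coated dishes, 3–10 days) were perfused with physiological salt solution (mM: NaCl 118, KCl 4.8, CaCl2 2.5). AHP block was the peak of the digitally subtracted control-minus-drug record, as % of control AHP at the same time point. IC50 came from a Hill equation fit over at least three cells. Test concentrations above 10–30 µM were generally avoided.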

The nature of assay [4]: Equieffective molar ratio of compound to inhibit hyperpolarization in cultured rat sympathetic neurons; Insufficient activity up to this concentration to determine. Type of assay: functional, Sympathetic neuron. An outline of the steps:
as §1

For assay [5], the target named is T1, Small conductance calcium-activated potassium channel. Put plainly: SKCa-blocking activity as inhibitino of after hyperpolarization (AHP) in cultured rat sympathetic neurons; No activity at maximal dose used. The format is functional, cell-based. The conditions noted are these: sympathetic neuron. An outline of the steps: as §2
The nature of assay [6]: Equieffective molar ratio of compound to inhibit hyperpolarization in cultured rat sympathetic neurons; No activity up to this concentration. Type of assay: functional, Sympathetic neuron. An outline of the steps: as §1

For the compound `Cc1cc(NCCCCCCCCCCNc2cc(C)[n+](Cc3ccccc3)c3ccccc23)c2ccccc2n1`, in assay [1], the Ratio came to 2.4. Also, in assay [2], the IC50 worked out at 1300 nM. For `COc1cc(C[n+]2c(C)cc(NCCCCCCCCCCNc3cc(C)nc4ccccc34)c3ccccc32)cc(OC)c1`, in that order: 1.2 and 750 nM. For `C[n+]1ccc(NCCCCCCCCCCNc2cc[n+](C)c3ccccc23)c2ccccc21`, in that order: 1.9 and 2100 nM. Taken in the same sequence, the figures for `Cc1cc(NCCCCCCCCCCCCNc2cc(C)nc3ccccc23)c2ccccc2n1` were 7.1 and 3800 nM. Consider `Cc1cc(NCCCCCCCCCCNc2cc(C)nc3ccccc23)c2ccccc2n1` [QUINDECAMINE], for which the Ratio in assay [1] was found to be 3.6. The concentration for half-maximal inhibition (IC50) in assay [2] amounted to 2500 nM. Taken in the same sequence, the figures for `Cc1cc(NCCCCCCCCCCNc2cc(C)[n+](Cc3ccccc3)c3ccccc23)c2ccccc2[n+]1Cc1ccccc1` were 0.6 and 400 nM.

Regarding `C[n+]1ccc(NCCCCCCCCNc2cc[n+](C)c3ccccc23)c2ccccc21`, the Ratio in assay [1] is listed as 3.1. Moreover, the IC50 in assay [2] came out at 2700 nM. For `c1ccc2c(OCCCCCCCCCCOc3ccnc4ccccc34)ccnc2c1`, in that order: 16 and 18000 nM. Turning to `c1ccc(C[n+]2ccc(NCCCCCCCCCCNc3cc[n+](Cc4ccccc4)c4ccccc34)c3ccccc32)cc1`, in assay [1], the Ratio was found to be 1. Moreover, the IC50 in assay [2] was determined as 700 nM. For `Cc1cc(NCCCCCCCCCCCCNc2cc(C)[n+](Cc3ccccc3)c3ccccc23)c2ccccc2n1`, the Ratio in assay [1] came out at 8. Besides, the IC50 in assay [2] was determined as 4400 nM.

In the case of `c1ccc2c(NCCCCCCCCCCNc3ccnc4ccccc34)ccnc2c1`, in assay [1], the Ratio is 3.5. On to `C[n+]1ccc(CCCCCCCCCCCCc2cc[n+](C)c3ccccc23)c2ccccc21`, for which the Ratio in assay [1] worked out at 5.9. For the same compound, in assay [2], the IC50 amounted to 3900 nM.

In the case of `Cc1cc(N)c2ccccc2[n+]1CCCCCCCCCC[n+]1c(C)cc(N)c2ccccc21.[Cl-].[Cl-]` [DEQUALINIUM CHLORIDE], the IC50 in assay [2] was found to be 1000 nM. Turning to `COc1cc(C[n+]2c(C)cc(NCCCCCCCCCCNc3cc(C)[n+](Cc4cc(OC)cc(OC)c4)c4ccccc34)c3ccccc32)cc(OC)c1`, the Ratio in assay [1] was 2.1. Also, the half-maximal inhibitory concentration (IC50) in assay [2] came to 1700 nM. With `c1ccc2c(SCCCCCCCCCCSc3ccnc4ccccc34)ccnc2c1`, the IC50 in assay [3] is over 10000 nM. The Ratio in assay [4] was over 10. For the compound `C[n+]1ccc(NCCCCCCCCCCNc2cc[n+](C)c3cc(Cl)ccc23)c2ccc(Cl)cc21`, the Ratio in assay [1] was determined as 1.5. In assay [2], the IC50 was determined as 1300 nM.

`Cc1cc(NCCCCCCCCCCNc2cc(C)[n+](CCC(c3ccccc3)c3ccccc3)c3ccccc23)c2ccccc2[n+]1CCC(c1ccccc1)c1ccccc1`: the Ratio in assay [1] was determined as 6.2. The half-inhibitory concentration (IC50) in assay [2] was 4300 nM.

For `Cc1cc(NCCCCCCCCCCCCNc2cc(C)[n+](Cc3ccccc3)c3ccccc23)c2ccccc2[n+]1Cc1ccccc1`, the Ratio in assay [1] is listed as 4. Moreover, the IC50 in assay [2] came out at 2400 nM. For `C[n+]1ccc(SCCCCCCCCCCSc2cc[n+](C)c3ccccc23)c2ccccc21`, in that order: 6.2 and 3700 nM. For `C[n+]1ccc(CCCCCCCCCCc2cc[n+](C)c3ccccc23)c2ccccc21`, in that order: 26 and 40000 nM.

Take `C[n+]1ccc(OCCCCCCCCCCOc2cc[n+](C)c3ccccc23)c2ccccc21`: the Ratio in assay [1] was found to be 7.2. For the same compound, the concentration for half-maximal inhibition (IC50) in assay [2] was determined as 6800 nM. For the compound `c1ccc2c(CCCCCCCCCCCCc3ccnc4ccccc34)ccnc2c1`, the half-inhibitory concentration (IC50) in assay [5] was over 10000 nM. For the same compound, the Ratio in assay [6] is over 10.
